Activity, viability and clearance data for 1 molecule are collected here from ChEMBL document CHEMBL4308887, “Synthesis and biological evaluation of clovamide analogues with catechol functionality as potent Parkinson's disease agents in vitro and in vivo” (Bioorg Med Chem Lett, 2019).

The subject of series [1] is SH-SY5Y. As to the kind of experiment: Neuroprotection against H2O2-induced cell death in human SH-SY5Y cells at 100 uM preincubated for 6 hrs followed by H2O2 addition and measured after 24 hrs by MTT assay relative to control. Type of series: functional. Summed up: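 Human SH-SY5Y neuroblastoma cells pretreated with compound at 100 μM for 6 h, then exposed to 600 μM H₂O₂ for 24 h; viability read by MTT and expressed as protection rate relative to untreated control. DMSO below 0.1% in all groups. Primary single-concentration screen; three independent experiments.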
(In general: Formazan colour is commonly taken as a measure of viable cells.)

Series [2] relates to SH-SY5Y. As to the kind of experiment: Neuroprotection against H2O2-induced toxicity in human SH-SY5Y cells assessed as LDH release at 10 uM preincubated for 6 hrs followed by H2O2 addition and measured after 24 hrs (reference value: 339.93 +/- 3.66 U/L). Type of series: functional. Summed up: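 Cells pretreated with test agent (1 or 10 μM), then 600 μM H₂O₂; plasma membrane damage read as LDH leakage into medium (U/L). DMSO below 0.1% in all groups. Mean ± S.E.M. of three independent experiments.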

For series [3], the system named is SH-SY5Y. As to the kind of experiment: Protection against H2O2-induced morphological changes in human SH-SY5Y cells at 1 to 10 uM preincubated for 6 hrs followed by H2O2 addition and measured after 24 hrs by inverted microscopic analysis. Type of series: functional, cell-based. Summed up: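 Cell morphology under inverted microscope after pretreatment and 600 μM H₂O₂; DMSO below 0.1%.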

In series [4] the test system is SH-SY5Y. Put plainly: Protection against H2O2-induced oxidative stress in human SH-SY5Y cells assessed as reactive oxygen species level at 10 uM preincubated for 6 hrs followed by H2O2 addition and measured after 24 hrs by DHE dye based flow cytometry (reference value: 18.6%). It counts as functional. (In general: Flow cytometry measures light scatter and fluorescence of single cells or particles in a stream.)

Series [5] deals with SH-SY5Y. As to the kind of experiment: Protection against H2O2-induced mitochondrial dysfunction in human SH-SY5Y cells assessed as increase in mitochondrial membrane potential at 1 to 10 uM preincubated for 6 hrs followed by H2O2 addition and measured after 24 hrs by Rh123 staining based inverted microscopic analysis. It counts as functional, cell-based. An outline of the steps:
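ΔΨm examined by inverted fluorescence microscopy and flow cytometry after pretreatment (1, 10 μM) and 600 μM H₂O₂. Reported as % of control. Mean ± S.E.M., three independent experiments.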

For series [6], the system named is SH-SY5Y. Put plainly: Protection against H2O2-induced oxidative stress in human SH-SY5Y cells assessed as reduction in MDA level preincubated for 6 hrs followed by H2O2 addition and measured after 24 hrs by thiobarbituric acid method. Type of series: functional, cell-based. An outline of the steps: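 Cellular SOD activity (units) and MDA content (μmol/g) measured in SH-SY5Y after pretreatment (1, 10 μM) and 600 μM H₂O₂. Mean ± S.E.M. of three independent experiments.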

The test system of series [7] is SH-SY5Y. As to the kind of experiment: Protection against H2O2-induced apoptosis in human SH-SY5Y cells assessed as viable cells at 10 uM preincubated for 6 hrs followed by H2O2 addition and measured after 24 hrs by Annexin V-FITC/propidium iodide staining based flow cytometry (reference value: 12.4%). It counts as functional. The conditions noted are these: read-out: Activity.

Series [8] is described as follows: Induction of apoptosis in non-stimulated human SH-SY5Y cells assessed as viable cells at 10 uM measured after 6 hrs by Annexin V-FITC/propidium iodide staining based flow cytometry (reference value: 92.5%). Type of series: cell-based. The conditions noted are these: read-out: Activity.
The subject of series [9] is SH-SY5Y. As to the kind of experiment: Induction of apoptosis in non-stimulated human SH-SY5Y cells assessed as late apoptotic cells at 10 uM measured after 6 hrs by Annexin V-FITC/propidium iodide staining based flow cytometry (reference value: 2.3%). Type of series: cell-based.
The subject of series [10] is SH-SY5Y. Put plainly: Induction of apoptosis in non-stimulated human SH-SY5Y cells assessed as effect on cleaved caspase3 expression at 1 to 10 uM measured after 6 hrs by Western blot analysis. Type of series: cell-based. An outline of the steps:
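Bax, Bcl-2 and cleaved caspase-3 measured by western blot in SH-SY5Y cells given 1 alone, with β-actin as internal standard. Mean ± S.E.M. of three independent experiments.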
In general terms: In western blotting, separated proteins are transferred to a membrane and probed.

Series [11] concerns Mus musculus. Put plainly: Induction of motor impairment in C57Bl/6 mouse at 10 mg/kg, ig treated for 10 days measured after 4 to 72 hrs for 3 mins by rota rod test. It counts as organism-based. The conditions noted are these: in vivo, po.
For series [12], the system named is Mus musculus. Put plainly: Anti-parkinson's activity in MPTP-induced C57Bl/6 mouse model of Parkinson's disease assessed as increase in tyrosine hydroxylase expression in striatum at 10 to 20 mg/kg, ig pretreated for 10 days followed by MPTP challenge measured 10 days post MPTP addition by Western blot analysis. Type of series: functional, organism-based. An outline of the steps:
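Tissue taken 10 days after MPTP injection from mice dosed orally with 1 (10 or 20 mg/kg). TH in SNpc and striatum by western blot, and by DAB immunostaining. Three of the mice per group analysed. Mean ± S.D., n = 6 mice/group.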

The test system of series [13] is Mus musculus. As to the kind of experiment: Anti-parkinson's activity in MPTP-induced C57Bl/6 mouse model of Parkinson's disease assessed as increase in SOD activity in substantia nigra administered intragastrically pretreated for 10 days followed by MPTP challenge measured 10 days post MPTP addition by xanthine oxidase method. It counts as functional, organism-based. Summed up: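 Striatum and SNpc from MPTP-treated mice dosed orally with 1 at 10 or 20 mg/kg. MDA level and SOD activity measured. Mean ± S.D., n = 6 mice/group.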

A short description of series [14]: Clearance in Sprague-Dawley rat at 5 mg/kg, iv by LC-MS/MS analysis. Particulars: in vivo. Type of series: ADME, organism-based. Summed up:
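Male Sprague–Dawley rats dosed with 1 at 5 mg/kg i.v. (vehicle 5% DMSO, 2% F68, 93% saline) or 25 mg/kg p.o. (0.5% methylcellulose with 1% Tween 80). Orbital blood sampled at 0.083–24 h, 12 time points. Plasma PK parameters derived. Mean ± SD, n = 3.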

A short description of series [15]: Activation of PI3K/Akt/mTOR signaling in human SH-SY5Y cells assessed as up regulation of HO-1 expression at 10 uM after 24 hrs by Western blot analysis relative to control. Type of series: cell-based. An outline of the steps:
(§1)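 HO-1 western blot in SH-SY5Y cells incubated 24 h with 1 at 0.1, 1 or 10 μM, without H₂O₂. Band densitometry expressed as % of control. Mean ± S.E.M. from three independent experiments.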

Series [16] is described as follows: Activation of PI3K/Akt/mTOR signaling in human SH-SY5Y cells assessed as up regulation of HO-1 expression after 24 hrs by Western blot analysis. Type of series: cell-based. An outline of the steps: as §1
Series [17] is described as follows: Activation of PI3K/Akt/mTOR signaling in human SH-SY5Y cells assessed as up regulation of H2O2-induced HO-1 expression at 10 uM preincubated for 6 hrs followed by H2O2 addition and after 24 hrs in presence of PI3K/Akt/mTOR inhibitor rapamycin by Western blot analysis. It counts as cell-based. An outline of the steps: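 SH-SY5Y cells preincubated 1 h with one inhibitor: SB203580 10 μM, LY294002 5 μM, U0126 10 μM, SP600125 5 μM or rapamycin 100 nM. Then 1 (10 μM) for 6 h, then 600 μM H₂O₂. HO-1 measured by western blot and densitometry. Mean ± S.E.M., three independent experiments.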

Series [18] is described as follows: Activation of PI3K/Akt/mTOR signaling in human SH-SY5Y cells assessed as increase in mTOR phosphorylation after 5 to 360 mins by Western blot analysis. It counts as cell-based. An outline of the steps:
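SH-SY5Y cells, unstimulated, exposed to 1 for 5, 15, 30, 60, 120, 240 or 360 min. Phospho-AKT and phospho-mTOR measured by western blot, reported as p-AKT/t-AKT and p-mTOR/t-mTOR ratios after densitometry. Mean ± S.E.M. of three independent experiments.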

Activity calls are given as the source filed them. The rule behind the calls is not given here.

Consider `COC(=O)[C@H](Cc1ccccc1)NC(=O)/C=C/c1ccc(O)c(O)c1` [N-CAFFEOYL-PHENYLALANINE METHYL ESTER], for which the Activity in the series with SH-SY5Y [1] was more than 50%; in the series with SH-SY5Y [2], 180.66 U/L; in the series on SH-SY5Y [4] it was 6.6%; with SH-SY5Y [6] it was “Dose-dependent effect”; in the series with SH-SY5Y [9] it was 2.7%; in the series with SH-SY5Y [10], “Non-Toxic”. Besides, the Activity result was “Non-Toxic” in the series with Mus musculus [11], “Dose-dependent effect” in the series on Mus musculus [13], 206% in series [15] and “Dose-dependent effect” in series [16]. For the same molecule, the result (in the series on SH-SY5Y [3]; with SH-SY5Y [5]; in the series on Mus musculus [12]; in [18]) was Active. Further, the viability at 10 µM in the series with SH-SY5Y [7] is 89.8%. Moreover, the viability at 6 h, 10 µM in [8] was 94.8%. Also, the clearance (as a rule, a measure of how efficiently the substance is removed, as volume per time) in series [14] is 25.5 mL/min/kg. Besides, the result in series [17] was inactive.
